These results are taken from ChEMBL document CHEMBL1139869, “Design and synthesis of novel quinolinone-3-aminoamides and their alpha-lipoic acid adducts as antioxidant and anti-inflammatory agents” (2007).

Test [1] in a line: Antioxidant activity assessed as DMSO hydroxyl radical scavenging activity at 0.1 mM. In kind it is functional. An outline of the steps:
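Hydroxyl radicals generated by Fe3+/ascorbic acid; reaction mix contained EDTA 0.1 mM, Fe3+ 167 µM, DMSO 33 mM and ascorbic acid 10 mM in 50 mM phosphate buffer pH 7.4, with test compound at 0.1 mM. Incubated 30 min at 37 °C, then stopped with trichloroacetic acid (17% w/v). Formaldehyde from DMSO oxidation was measured by the Nash method at 425 nm. At least triplicate.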

A short description of test [2]: Antioxidant activity assessed as DPPH reducing activity at 0.5 mM after 60 mins. The test is classed as functional. Also noted: scale not given: the % may be the effect or the level left. An outline of the steps:
(§1)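 DPPH in absolute ethanol was mixed with an equal volume of compound in ethanol (0.1 or 0.5 mM); ethanol served as control. Absorbance at 517 nm was read after 20 and 60 min at room temperature. At least triplicate.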
Background: Loss of DPPH colour is used to gauge radical scavenging.

The target of test [3] is T1, Seed linoleate 13S-lipoxygenase-1 (Glycine max) (UniProt P08170).
T1 sequence (whole entry): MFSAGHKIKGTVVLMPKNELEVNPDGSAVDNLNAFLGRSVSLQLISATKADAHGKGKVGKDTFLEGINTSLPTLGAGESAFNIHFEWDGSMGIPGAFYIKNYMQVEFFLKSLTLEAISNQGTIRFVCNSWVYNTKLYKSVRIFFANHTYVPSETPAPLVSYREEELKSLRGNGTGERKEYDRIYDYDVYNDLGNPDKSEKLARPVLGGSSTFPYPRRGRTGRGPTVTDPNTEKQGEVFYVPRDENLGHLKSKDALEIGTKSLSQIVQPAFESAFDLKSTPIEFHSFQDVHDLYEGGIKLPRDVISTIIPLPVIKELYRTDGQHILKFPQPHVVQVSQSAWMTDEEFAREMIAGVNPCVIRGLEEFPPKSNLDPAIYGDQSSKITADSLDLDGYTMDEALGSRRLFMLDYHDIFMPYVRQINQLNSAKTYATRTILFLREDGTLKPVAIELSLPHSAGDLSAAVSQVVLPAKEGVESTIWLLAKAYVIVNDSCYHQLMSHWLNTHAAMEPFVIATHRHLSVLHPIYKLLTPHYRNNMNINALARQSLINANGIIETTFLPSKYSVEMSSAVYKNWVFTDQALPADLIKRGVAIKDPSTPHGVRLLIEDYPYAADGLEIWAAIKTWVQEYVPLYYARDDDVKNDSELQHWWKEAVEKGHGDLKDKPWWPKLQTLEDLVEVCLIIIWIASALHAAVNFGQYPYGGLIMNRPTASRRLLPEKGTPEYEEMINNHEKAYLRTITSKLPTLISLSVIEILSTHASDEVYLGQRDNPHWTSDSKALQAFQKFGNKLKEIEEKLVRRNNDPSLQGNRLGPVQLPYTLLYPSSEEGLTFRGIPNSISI
Nature of the test: Inhibition of soybean lipoxygenase at 0.1 mM. An outline of the steps:
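Soybean lipoxygenase solution (1/9 × 10⁴ w/v in saline) was incubated at room temperature with sodium linoleate (0.1 mM) and compound dissolved in ethanol. UV absorbance-based read-out. At least triplicate.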

The nature of test [4]: Antioxidant activity assessed as DPPH reducing activity at 0.5 mM after 20 mins. In kind it is functional. Also noted: scale not given: the % may be the effect or the level left. The essentials:
as §1

Test [5] in a line: Antioxidant activity assessed as DPPH reducing activity at 0.1 mM after 20 mins. In kind it is functional. Also noted: scale not given: the % may be the effect or the level left. The essentials:
as §1

For another test, the system named is Rattus norvegicus. Nature of the test: Inhibition of carrageenan-induced Fischer 344 rat paw edema at 0.01 mmol/kg, ip. The test is classed as functional. Particulars: Fischer 344, ip. The essentials:
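Fischer 344 rats (150-200 g), both sexes, pregnant females excluded; 6-15 per group. Paw edema was induced by intradermal injection of 0.1 mL 2% carrageenin in water into the right hind paw. Compound at 0.01 mmol/kg, suspended in water with a few drops of Tween 80, was given ip at the same time. Rats were euthanized at 3.5 h. Injected minus uninjected paw weight was expressed as % inhibition versus water-treated controls. Mean of two experiments.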

The nature of test [6]: Antioxidant activity assessed as DPPH reducing activity at 0.1 mM after 60 mins. The test is classed as functional. Details: scale not given: the % may be the effect or the level left. An outline of the steps: as §1

Activity calls are given as the source filed them. The rule behind the calls is not given here.

Turning to `Cn1c(=O)c(C(=O)NCCCCCCN)c(O)c2ccccc21`, the Activity stood at 59.3% in test [1]; 21.9% in test [2]; 13.7% in test [4]; 3.1% in test [5]; 8.3% in test [6]. Further, the inhibition – broadly, the change of the read-out against control, counted positive when it falls – in test [3] turned out to be 92.1%. Moreover, in the test with Rattus norvegicus, the inhibition in vivo (in general, the change of the read-out against control, counted positive when it falls) at 10 µmol/kg is 68.5%.
Take `O=C(CCCCC1CCSS1)NCCNC(=O)c1c(O)c2ccccc2n(-c2ccccc2)c1=O` (stereo unspecified): the Activity in test [1] was 0%; in test [2], 14.1%; in test [5], 6.4%; in test [6], 7.8%. In addition, the result in test [3] and in test [4] was inactive. The same compound displayed an inhibition in vivo at 10 µmol/kg in the test on Rattus norvegicus of 45.5%.
On to `Cn1c(=O)c(C(=O)NCCNC(=O)CCCCC2CCSS2)c(O)c2ccccc21` (stereo unspecified), for which the Activity in test [1] amounted to 67.9%; in test [2] it was 40.1%; in test [4], 28.8%; in test [5], 10.9%; in test [6] it was 3.4%. In test [3], this compound gave an inhibition of 66.5%. This compound gave an inhibition in vivo at 10 µmol/kg in the test on Rattus norvegicus of 48.2%.
`O=C(CCCCC1CCSS1)NCCCCCCNC(=O)c1c(O)c2ccccc2n(-c2ccccc2)c1=O` (stereo unspecified): the result in test [1] was inactive. Further, the Activity in test [2] was determined as 29.5%; in test [4] it was 23.9%; in test [5] it was 6.2%; in test [6], 10.2%. In test [3], this compound showed an inhibition of 64%. This compound showed an inhibition in vivo at 10 µmol/kg in the test on Rattus norvegicus of 50%.
As for `O=C(CCCCC1CCSS1)Nc1ccccc1NC(=O)c1c(O)c2ccccc2n(-c2ccccc2)c1=O` (stereo unspecified), the result in test [1] was inactive. Besides, the Activity in test [2] is 28.5%; in test [4], 11%; in test [5], 9.7%; in test [6], 16.1%. The compound further had an inhibition in test [3] of 100%. The same compound displayed an inhibition in vivo at 10 µmol/kg in the test on Rattus norvegicus of 63%.
`COC(=O)c1c(O)c2ccccc2n(C)c1=O`: the Activity was determined as 45% in test [1]; 18.4% in test [2]; 17.5% in test [4]; 8.3% in test [5]; 7.4% in test [6]. For the same compound, the inhibition in test [3] stood at 72.4%. The inhibition in vivo at 10 µmol/kg in the test with Rattus norvegicus came out at 58.8%.
Take `Cn1c(=O)c(C(=O)Nc2ccccc2N)c(O)c2ccccc21`: the Activity in test [1] worked out at 60.5%; in test [2] it was 41.4%; in test [4] it was 28.8%; in test [5] it was 6%; in test [6], 13.5%. The same compound yielded an inhibition in test [3] of 71.3%. Further, in the test on Rattus norvegicus, the inhibition in vivo at 10 µmol/kg was 85.3%.
Consider `Cc1c(C)c2c(c(C)c1O)CCC(C)(C(=O)O)O2` (stereo unspecified), for which, in test [1], the Activity amounted to 88.2%.
With `O=C(O)CCCCC1CCSS1` (stereo not drawn) [LIPOIC ACID, ALPHA], the Activity in test [1] turned out to be 38.6%; in test [2], 6.8%; in test [4], 5.2%; in test [5], 20.3%; in test [6] it was 27.1%. The same compound had an inhibition in test [3] of 29.1%. This compound also returned an inhibition in vivo at 10 µmol/kg in the test on Rattus norvegicus of 29.6%.
Take `CC(Cc1ccc(O)c(O)c1)C(C)Cc1ccc(O)c(O)c1` (stereo unspecified): the Activity in test [2] was determined as 98%; in test [4], 96.5%.
Consider `Nc1ccccc1NC(=O)c1c(O)c2ccccc2n(-c2ccccc2)c1=O`, for which the Activity in test [1] is 98%; in test [2], 34.7%; in test [4], 21.3%; in test [5], 9.4%; in test [6] it was 16.3%. Further, the outcome in test [3] was inactive. This compound yielded an inhibition in vivo at 10 µmol/kg with Rattus norvegicus of 48.5%.
For the compound `NCCCCCCNC(=O)c1c(O)c2ccccc2n(-c2ccccc2)c1=O`, the Activity in test [1] was 27.1%; in test [2] it was 28.1%; in test [4], 19.3%; in test [5], 11.6%; in test [6], 17.5%. In test [3], this compound showed an inhibition of 17.6%. For the same compound, the inhibition in vivo at 10 µmol/kg with Rattus norvegicus came to 68.8%.
Consider `NCCNC(=O)c1c(O)c2ccccc2n(-c2ccccc2)c1=O`, for which the Activity in test [1] came to 78.6%; in test [2], 7.9%; in test [4] it was 1.4%; in test [5], 7.2%; in test [6], 10%. In test [3], this compound came in with an inhibition of 82.3%. Moreover, the inhibition in vivo at 10 µmol/kg in the test with Rattus norvegicus was determined as 68.1%.
On to `Cn1c(=O)c(C(=O)NCCCCCCNC(=O)CCCCC2CCSS2)c(O)c2ccccc21` (stereo unspecified), for which the Activity in test [1] came out at 28.6%; in test [2], 38.8%; in test [4] it was 28.4%; in test [5], 9.1%; in test [6], 13%. In test [3], this compound had an inhibition of 79.1%. Further, in the test with Rattus norvegicus, the inhibition in vivo at 10 µmol/kg was 53%.
In turn, `COc1ccc2c(c1)c(CC(=O)O)c(C)n2C(=O)c1ccc(Cl)cc1` [INDOMETHACIN] gave an inhibition in vivo at 10 µmol/kg in the test on Rattus norvegicus of 47%.
On to `COC(=O)c1c(O)c2ccccc2n(-c2ccccc2)c1=O`, for which the Activity in test [1] came to 95%; in test [2], 19.3%; in test [4] it was 16.8%; in test [5] it was 9.1%; in test [6], 9.1%. For the same compound, in test [3], the inhibition came out at 100%. The inhibition in vivo at 10 µmol/kg in the test with Rattus norvegicus came out at 37.1%.
For the compound `Cn1c(=O)c(C(=O)Nc2ccc(N)cc2)c(O)c2ccccc21`, the Activity in test [1] is 20.7%; in test [2], 83.7%; in test [4], 85.1%; in test [5], 90.2%; in test [6] it was 88.1%. Also, the inhibition in test [3] is 50.8%. The inhibition in vivo at 10 µmol/kg in the test on Rattus norvegicus came out at 69.5%.
Regarding `Nc1ccc(NC(=O)c2c(O)c3ccccc3n(-c3ccccc3)c2=O)cc1`, the Activity in test [1] came out at 10%; in test [2] it was 89.2%; in test [4] it was 94.4%; in test [5], 89%; in test [6], 88.3%. In addition, in test [3], the inhibition is 58.9%. In the test with Rattus norvegicus, this compound yielded an inhibition in vivo at 10 µmol/kg of 56.4%.
Consider `Cn1c(=O)c(C(=O)NCCN)c(O)c2ccccc21`, for which the Activity in test [1] amounted to 40.1%; in test [2], 37.1%; in test [4] it was 20.9%; in test [5], 5.6%; in test [6] it was 11.5%. The inhibition in test [3] was 99.5%. Moreover, the inhibition in vivo at 10 µmol/kg in the test on Rattus norvegicus turned out to be 67%.
